Consider 12 compounds from ChEMBL document CHEMBL1124009 (J Med Chem, 1988).

Positions of bridges follow the written chain, without caps; N, C: chain ends. Non-standard residues stand in square brackets, D forms with d. Residues, ends and D or L forms follow the SMILES beside them. dTic = O=C(O)[C@H]1Cc2ccccc2CN1; Pen = CC(C)(S)[C@H](N)C(=O)O

Assay [1] addresses Delta-type opioid receptor (Rattus norvegicus, UniProt P33533). In words: Binding affinity in competition with [3H]- DPDPE in Opioid receptor delta 1 binding to rat brain membrane. An outline of the steps:
(§1)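 Brains (minus cerebellum) of male Sprague–Dawley rats (200–250 g) were homogenized, preincubated 30 min at 25 °C and centrifuged twice at 43000g. Homogenate at 0.5% final was incubated with 0.5 nM [3H]CTOP (μ) or 1.0 nM [3H]DPDPE (δ) in 50 mM Tris-HCl pH 7.4 with 5 mM MgCl2, BSA 1 mg/mL and 100 μM PMSF, 120 min at 25 °C, in duplicate. Nonspecific binding was taken with 1 μM naloxone; bound label was filtered and scintillation counted; curves were fit by nonlinear least squares.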

The species entered for assay [2] is Cavia porcellus. In words: Negative logarithm of antagonist concentration that requires doubling of agonist concentration to induce original agonist response. The conditions noted are these: read-out: pA2 (converted).
A further assay concerns the target Mu-type opioid receptor (Rattus norvegicus, UniProt P33535). Put plainly: Binding affinity in competition with [3H]- CTOP in Opioid receptor mu 1 binding to rat brain membrane. An outline of the steps: as §1
The species entered for assay [3] is Cavia porcellus. Put plainly: Intrinsic agonist activity in guinea Pig Ileum (GPI) was determined. It counts as functional. The conditions noted are these: filed as agonist. The method in brief:
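Longitudinal muscle–myenteric plexus strips of ileum from male Hartley guinea pigs (200–500 g) sat in Krebs–bicarbonate at 37 °C under 95% O2/5% CO2 at 1 g tension. Strips were field-stimulated at 0.1 Hz with 0.4-ms supramaximal pulses, and isometric twitches were recorded. Agonist action was taken as twitch inhibition. pA2 came from PL017 (μ agonist) dose–response curves without and with several antagonist concentrations.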

In assay [4] the target is Opioid receptors; mu & delta (Rattus norvegicus) (UniProt P33533+P33535). In words: Ratio of selective binding affinity of mu receptor to that of delta opioid receptor. It counts as protein assay.
A short description of assay [5]: Ratio of selective binding affinity of mu receptor to that of somatostatin receptor.
For assay [6], the target named is Mu-type opioid receptor (Rattus norvegicus) (UniProt P33535). Put plainly: Binding affinity of compound in competition with [3H]- CTOP in Opioid receptor mu 1 binding to rat brain membrane at 10000 nM.
A further assay addresses Somatostatin receptor. In words: Binding affinity in competition with [125I]- CGP-23996 in somatostatin receptor binding to rat brain membrane. An outline of the steps: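 Rat whole-brain membranes (adult male Sprague–Dawley) at 1.0% final tissue were incubated with 0.2 nM [125I]CGP 23,996 and analogues at 100–0.3 μM. Buffer was 50 mM Tris pH 7.4 with 2.0 mg/mL BSA, 20 μg/mL bacitracin and 5 mM MgCl2. Incubation ran 1 h at 37 °C and ended by rapid filtration through BSA-soaked GF/B filters.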

For assay [7], the target named is Mu-type opioid receptor (Rattus norvegicus) (UniProt P33535). In words: Percentage inhibition in competition with [3H]- CTOP in Opioid receptor mu 1 binding to rat brain membrane at 10000 nM.

Chain of Mu-type opioid receptor (P33535 whole entry): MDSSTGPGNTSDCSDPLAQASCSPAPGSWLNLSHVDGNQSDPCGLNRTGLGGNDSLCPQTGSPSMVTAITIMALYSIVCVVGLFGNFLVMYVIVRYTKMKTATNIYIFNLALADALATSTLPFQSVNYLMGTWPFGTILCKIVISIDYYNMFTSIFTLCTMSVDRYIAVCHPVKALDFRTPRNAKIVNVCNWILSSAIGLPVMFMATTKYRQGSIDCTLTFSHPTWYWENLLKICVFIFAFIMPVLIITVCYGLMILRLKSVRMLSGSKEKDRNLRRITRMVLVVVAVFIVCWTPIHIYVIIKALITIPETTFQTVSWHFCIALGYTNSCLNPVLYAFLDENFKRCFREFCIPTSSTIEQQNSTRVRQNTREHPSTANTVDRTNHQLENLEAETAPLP
Chain of Opioid receptors; mu & delta (Rattus norvegicus) (P33533 whole entry, looked up): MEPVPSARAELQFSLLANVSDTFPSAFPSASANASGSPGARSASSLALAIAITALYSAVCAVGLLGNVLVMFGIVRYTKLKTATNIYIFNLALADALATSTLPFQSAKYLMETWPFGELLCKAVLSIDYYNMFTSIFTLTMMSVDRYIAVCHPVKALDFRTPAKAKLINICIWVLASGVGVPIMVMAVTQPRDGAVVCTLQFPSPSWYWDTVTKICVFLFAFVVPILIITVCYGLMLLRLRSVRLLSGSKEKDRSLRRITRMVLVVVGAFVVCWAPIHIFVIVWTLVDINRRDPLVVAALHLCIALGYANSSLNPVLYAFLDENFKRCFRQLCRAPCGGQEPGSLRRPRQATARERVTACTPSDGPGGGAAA
Chain of Opioid receptors; mu & delta (Rattus norvegicus) (P33535 whole entry, looked up): as the sequence (P33535 whole entry) above
Chain of Delta-type opioid receptor (P33533 whole entry): as the sequence (P33533 whole entry, looked up) above
Chain of Mu-type opioid receptor (Rattus norvegicus) (P33535 whole entry): as the sequence (P33535 whole entry) above

Consider `C[C@@H](O)[C@H](NC(=O)[C@H]1NC(=O)[C@H]([C@@H](C)O)NC(=O)[C@H](CCCCN)NC(=O)[C@@H](Cc2c[nH]c3ccccc23)NC(=O)[C@H](Cc2ccc(O)cc2)NC(=O)[C@@H](NC(=O)[C@H](N)Cc2ccccc2)CSSC1(C)C)C(N)=O`, for which the IC50 in assay [1] is 1150 nM. The Kb in the assay filed under Cavia porcellus [2] is 79.4 nM.
Turning to `C[C@@H](O)[C@H](NC(=O)[C@H]1NC(=O)[C@H]([C@@H](C)O)NC(=O)[C@H](CCCN=C(N)N)NC(=O)[C@@H](Cc2c[nH]c3ccccc23)NC(=O)[C@H](Cc2ccc(O)cc2)NC(=O)[C@@H](NC(=O)[C@H]2Cc3ccccc3CN2)CSSC1(C)C)C(N)=O` (H-[dTic]CY[dW]RT[Pen]T-NH2; disulfide 2-7), the IC50 amounted to 1270 nM in assay [1] and 1.2 nM on Mu-type opioid receptor. Further, the Kb in the assay filed under Cavia porcellus [2] is 2.04 nM.
For `C[C@@H](O)[C@H](NC(=O)[C@H]1NC(=O)[C@H]([C@@H](C)O)NC(=O)[C@H](CCCCN)NC(=O)C(Cc2c[nH]c3ccccc23)NC(=O)[C@H](Cc2ccc(O)cc2)NC(=O)[C@@H](NC(=O)C(N)Cc2c[nH]c3ccccc23)CSSC1(C)C)C(N)=O` (stereo in doubt), the Activity entry in the assay listed under Cavia porcellus [3] was “Agonist”. The Ratio was over 1590 in assay [4] and 254 in assay [5].
For the compound `C[C@@H](O)[C@@H]1NC(=O)[C@H](CCCCN)NC(=O)C(Cc2c[nH]c3ccccc23)NC(=O)[C@H](Cc2ccc(O)cc2)NC(=O)[C@@H](NC(=O)[C@H](N)Cc2ccccc2)CSSC(C)(C)[C@@H](C(=O)N[C@@H](CO)C(N)=O)NC1=O` (stereo in doubt), the IC50 in [1] is over 10000 nM; at Mu-type opioid receptor, 20 nM. For the same compound, the Kb in the assay filed under Cavia porcellus [2] was 575 nM.
Regarding `C[C@@H](O)[C@H](NC(=O)[C@@H]1NC(=O)[C@H](CCCCN)NC(=O)C(Cc2c[nH]c3ccccc23)NC(=O)[C@H](Cc2ccc(O)cc2)NC(=O)[C@@H](NC(=O)[C@@H](N)Cc2ccccc2)CSSC1(C)C)C(N)=O` (stereo in doubt), the inhibition in [6] amounted to 18%.
Take `CC(C)[C@H](NC(=O)[C@H]1NC(=O)[C@H]([C@@H](C)O)NC(=O)[C@H](CCCCN)NC(=O)[C@@H](Cc2c[nH]c3ccccc23)NC(=O)[C@H](Cc2ccc(O)cc2)NC(=O)[C@@H](NC(=O)[C@H]2Cc3ccccc3CN2)CSSC1(C)C)C(N)=O`: the results for the IC50 (in assay [1]; on Mu-type opioid receptor) were 2120 nM and 46 nM, respectively. The Kb in the assay listed under Cavia porcellus [2] is 257 nM.
Regarding `C[C@@H](O)[C@H](NC(=O)[C@H]1NC(=O)[C@H]([C@@H](C)O)NC(=O)[C@H](CCCCN)NC(=O)C(Cc2c[nH]c3ccccc23)NC(=O)[C@@H](Cc2ccc(O)cc2)NC(=O)[C@@H](NC(=O)[C@H]2Cc3ccccc3CN2)CSSC1(C)C)C(N)=O` (stereo in doubt), the concentration for half-maximal inhibition (IC50) in [1] was 9320 nM; on Mu-type opioid receptor, 1.2 nM. Also, the Kb in the assay listed under Cavia porcellus [2] was 7.94 nM.
For `C[C@@H](O)[C@H](NC(=O)[C@H]1NC(=O)[C@H]([C@@H](C)O)NC(=O)[C@H](CCCCN)NC(=O)[C@H](Cc2c[nH]c3ccccc23)NC(=O)[C@H](Cc2ccc(O)cc2)NC(=O)[C@@H](NC(=O)[C@@H](N)Cc2ccccc2)CSSC1(C)C)C(N)=O`, the IC50 on Somatostatin receptor is 1.462 µM. The values for the Ratio in assay [4] and in assay [5] were 312 and 395, respectively.
In assay [7], `C[C@@H](O)[C@H](NC(=O)[C@H]1NC(=O)[C@H](CC(N)=O)NC(=O)[C@H](Cc2ccc(O)cc2)NC(=O)[C@@H](NC(=O)[C@@H](N)Cc2ccccc2)CSSC1(C)C)C(N)=O` returned an inhibition of 17%. This compound gave an IC50 on Somatostatin receptor of over 100 µM.
As for `C[C@@H](O)[C@H](NC(=O)[C@H]1NC(=O)[C@H]([C@@H](C)O)NC(=O)[C@H](CCCNC(=N)N)NC(=O)[C@@H](Cc2c[nH]c3ccccc23)NC(=O)[C@H](Cc2ccc(O)cc2)NC(=O)[C@@H](NC(=O)[C@H](N)Cc2ccccc2)CSSC1(C)C)C(N)=O`, the IC50 on Somatostatin receptor amounted to 8.452 µM. Further, the figures for the Ratio in assay [4] and in assay [5] were 2530 and 4020, respectively. Moreover, the Kb in the assay listed under Cavia porcellus [2] is 75.9 nM.
`C[C@@H](O)[C@H](NC(=O)[C@H]1NC(=O)[C@H](CC(N)=O)NC(=O)[C@H](Cc2ccccc2)NC(=O)[C@@H](NC(=O)[C@@H](N)Cc2ccc(O)cc2)CSSC1(C)C)C(N)=O`: at Somatostatin receptor, the IC50 entry was “>= 10000 nM”. Besides, the Ratio in assay [4] and in assay [5] was over 1.3 throughout.
As for `C[C@@H](O)[C@H](NC(=O)[C@H]1NC(=O)[C@H]([C@@H](C)O)NC(=O)[C@H](CCCN)NC(=O)[C@@H](Cc2c[nH]c3ccccc23)NC(=O)[C@H](Cc2ccc(O)cc2)NC(=O)[C@@H](NC(=O)[C@H]2Cc3ccccc3CN2)CSSC1(C)C)C(N)=O`, the IC50 in assay [1] was 16000 nM; on Mu-type opioid receptor, 1.4 nM. For the same compound, the Kb in the assay filed under Cavia porcellus [2] was 41.7 nM.

The term IC50 denotes the concentration at which inhibition is half-maximal. The low end stands for inhibition by little substance, the high end for a need for much substance. What is called inhibition is the share of the control response that was lost under treatment.
